Test results: ChEMBL document CHEMBL1121804, “Cognition-activating properties of 3-(Aryloxy)pyridines” (J Med Chem, 1981)

Legend:
[1] = tested on: Mus musculus; test: Retention for passive avoidance learning in mice at dose 80 mg/kg; assay type: functional, organism-based; set-up: dose 80 mg/kg
Outline: (§1)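 Naive male CF-1 mice (19–21 g at shipment), 20 per dose, each used once. Dosed i.p. as an aqueous solution or methocel suspension 1 h before footshock training, with a saline group run in parallel. At the test, mice were placed on an outside shelf; entering the box within 60 s counted as no retention. Values are percent retention. A day was discarded unless controls scored 65–75%.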

[2] = tested on: Mus musculus; test: Retention for passive avoidance learning in mice at dose 5.0 mg/kg; assay type: functional, organism-based; set-up: dose 5 mg/kg; outline: as §1
[3] = tested on: Mus musculus; test: Retention for passive avoidance learning in mice at dose 20 mg/kg; assay type: functional, organism-based; set-up: dose 20 mg/kg; outline: as §1
[4] = organism: Mus musculus
[5] = tested on: Mus musculus; test: Compound was tested for cognitive activity by measuring retention for passive avoidance learning in mice at dose 0.32 mg/kg; assay type: functional, organism-based; set-up: dose 0.32 mg/kg
Outline: (§2)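 Male CF-1 mice (19–21 g at shipment), 20 per dose group, each used once. Given ip an aqueous solution or methocel suspension 1 h before footshock training, with a saline group run alongside. Retention test: mouse placed on an outer shelf of the box; entering within 60 s scored as not retained. Value is percent retention. Days with control retention outside 65–75% were discarded.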

[6] = tested on: Mus musculus; test: Compound was tested for cognitive activity by measuring retention for passive avoidance learning in mice at dose 0.15 mg/kg; assay type: functional, organism-based; set-up: dose 0.15 mg/kg; outline: as §2
[7] = tested on: Mus musculus; test: (§3) Compound was tested for cognitive activity by measuring retention for passive avoidance learning in mice at dose 0.63 mg/kg; assay type: functional, organism-based; set-up: dose 0.63 mg/kg; outline: as §2
[8] = tested on: Mus musculus; test: Retention for passive avoidance learning in mice at dose 2.5 mg/kg; assay type: functional, organism-based; set-up: dose 2.5 mg/kg; outline: as §1
[9] = tested on: Mus musculus; test: Retention for passive avoidance learning in mice at dose 1.25 mg/kg; assay type: functional, organism-based; set-up: dose 1.25 mg/kg; outline: as §1
[10] = tested on: Mus musculus; test: Compound was tested for cognitive activity by measuring retention for passive avoidance learning in mice at dose 10 mg/kg; assay type: functional, organism-based; set-up: dose 10 mg/kg; outline: as §2
[11] = organism: Mus musculus; remark: listed apart in the source
[12] = tested on: Mus musculus; test: Retention for passive avoidance learning in mice at dose 5 mg/kg; assay type: functional, organism-based; set-up: dose 5 mg/kg; outline: as §1
[13] = tested on: Mus musculus; test: as §3; assay type: functional, organism-based; set-up: dose 0.63 mg/kg; outline: as §1; remark: listed apart in the source
[14] = tested on: Mus musculus; test: Compound was tested for cognitive activity by measuring retention for passive avoidance learning in mice at dose 1.25 mg/kg; assay type: functional, organism-based; set-up: dose 1.25 mg/kg; outline: as §2
[15] = tested on: Mus musculus; test: Compound was tested for cognitive activity by measuring retention for passive avoidance learning in mice at dose 40 mg/kg; assay type: functional, organism-based; set-up: dose 40 mg/kg; outline: as §1
[16] = tested on: Mus musculus; test: Compound was tested for cognitive activity by measuring retention for passive avoidance learning in mice at dose 20 mg/kg i; assay type: functional, organism-based; set-up: dose 20 mg/kg; outline: as §2
[17] = tested on: Mus musculus; test: Compound was tested for cognitive activity by measuring retention for passive avoidance learning in mice at dose 20 mg/kg; assay type: functional, organism-based; set-up: dose 20 mg/kg; outline: as §1
[18] = tested on: Mus musculus; test: Compound was tested for cognitive activity by measuring retention for passive avoidance learning in mice at dose 2.5 mg/kg; assay type: functional, organism-based; set-up: dose 2.5 mg/kg; outline: as §2
[19] = tested on: Mus musculus; test: Compound was tested for lethality in mice at a dose 80 mg/kg intraperitoneally; L denotes lethal at this dose; assay type: functional, organism-based; set-up: dose 80 mg/kg
Outline: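 Male CF-1 mice, 20 per group, were given the agent i.p. as an aqueous solution or methocel suspension 1 h before passive-avoidance training. The table entry L marks a dose that killed the animals.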

[20] = organism: Mus musculus; remark: listed apart in the source

Row | SMILES | Retention [1] [%] | Retention [2] [%] | Retention [3] [%] | Retention [8] [%] | Retention [9] [%] | other results
1 | [O-][n+]1cccc(Oc2ccccc2)c1 | 0 | 40 | 20 |  |  | 
2 | CCOc1ccccc1Oc1cccnc1 | 65 | 70 | 70 |  |  | 
3 | CNC(=O)Oc1ccc2c(c1)[C@]1(C)CCN(C)[C@@H]1N2C |  |  |  |  |  | Retention [4]: Lethal; Retention [5]: 35%; Retention [6]: 45%
4 | O=c1[nH]c2ccccc2n1C1CCN(CCCC(c2ccc(F)cc2)c2ccc(F)cc2)CC1 |  |  |  |  |  | Retention [5]: 40%; Retention [6]: 43%; Retention [7]: 27%
5 | CCCC(C)C1(CC)C(=O)NC(=O)NC1=O (stereo not drawn) |  |  |  | 7 | 40 | Retention [7]: 23%
6 | N[C@@H]1C[C@H]1c1ccccc1.N[C@H]1C[C@@H]1c1ccccc1 |  |  | 55 |  |  | Retention [10]: 80%; Retention [11]: Lethal at this dose; Retention [12]: 75%
7 | COC(=O)c1cccc(Oc2cccnc2)c1 | 55 | 70 | 60 |  |  | 
8 | c1ccc(Oc2cccnc2)cc1 | 35 | 100 | 70 | 90 | 90 | Retention [13]: 65%
9 | Clc1ccc(Oc2cccnc2)cc1 | 65 | 80 | 30 | 70 | 65 | Retention [13]: 55%
10 | [O-][n+]1cccc(Oc2ccc[n+]([O-])c2)c1 | 60 | 90 | 90 | 60 | 75 | Retention [13]: 65%
11 | O=C1C[C@@H]2OCC=C3CN4CC[C@]56c7ccccc7N1[C@H]5[C@H]2[C@H]3C[C@H]46 |  |  |  |  |  | Retention [5]: 70%; Retention [7]: 75%
12 | C=C(C)[C@@H]1[C@H]2OC(=O)[C@@H]1[C@]1(O)C[C@H]3OC34C(=O)O[C@H]2[C@@]41C.CC(C)(O)[C@@H]1[C@H]2OC(=O)[C@@H]1[C@]1(O)C[C@H]3OC34C(=O)O[C@H]2[C@@]41C (stereo partly drawn) |  |  |  | 80 |  | Retention [14]: 90%; Retention [5]: 65%; Retention [12]: 70%; Retention [7]: 80%
13 | Cc1cncc(Oc2ccccc2)c1 | 45 | 70 | 80 |  |  | 
14 | Cn1c(=O)c2c(ncn2C)n(C)c1=O | 0 |  |  | 37 | 87 | Retention [10]: 3%; Retention [15]: 3%; Retention [12]: 37%; Retention [7]: 70%
15 | CCC1(C)CC(=O)NC1=O (stereo not drawn) | 95 |  |  |  |  | Retention [10]: 63%; Retention [15]: 70%; Retention [16]: 90%
16 | Brc1ccccc1Oc1cccnc1 |  | 65 |  |  |  | Retention [17]: 50%
17 | COc1ccc(Oc2cccnc2)cc1 | 35 | 78 | 75 |  |  | 
18 | C[C@H](N)Cc1ccccc1 |  |  |  |  |  | Retention [14]: 60%; Retention [18]: 65%; Retention [5]: 80%; Retention [6]: 45%; Retention [7]: 100%
19 | [O-][n+]1cccc(Oc2cccnc2)c1 | 85 | 85 | 85 | 65 | 45 | Retention [13]: 60%
20 | Clc1cccc(Oc2cccnc2)c1 | 0 | 60 | 60 |  |  | 
21 | c1ccc(Oc2ccccn2)cc1 | 30 | 65 | 50 |  |  | 
22 | Cc1ncccc1Oc1ccccc1[N+](=O)[O-] | 35 | 85 | 70 | 70 | 70 | 
23 | FC(F)(F)c1cccc(Oc2cccnc2)c1 |  | 30 | 55 |  |  | 
24 | Cc1ncccc1Oc1ccccc1N | 40 | 65 | 45 |  |  | 

Row | SMILES | Retention [1] [%] | Retention [2] [%] | Retention [3] [%] | Retention [8] [%] | Retention [9] [%] | other results
25 | [Cl-].[Li+] | 38 |  |  | 70 | 84 | Retention [10]: 31%; Retention [15]: 23%; Retention [12]: 0%; Retention [7]: 60%
26 | CN1C(=O)CN=C(c2ccccc2)c2cc(Cl)ccc21 |  |  |  | 40 | 53 | Retention [12]: 41%
27 | C1CCc2nnnn2CC1 |  |  | 80 |  |  | Retention [19]: Lethal at this dose; Retention [10]: 65%; Retention [15]: 80%; Retention [12]: 80%
28 | CN1[C@@H]2C[C@@H](OC(=O)[C@H](CO)c3ccccc3)C[C@H]1[C@@H]1O[C@@H]12 |  |  |  |  |  | Retention [14]: 35%; Retention [5]: 65%; Retention [6]: 65%; Retention [7]: 30%
29 | O=C1NC(=O)C(c2ccccc2)(c2ccccc2)N1 | 15 |  |  | 75 | 85 | Retention [10]: 43%; Retention [15]: 50%; Retention [12]: 90%; Retention [16]: 55%
30 | c1ccc(Oc2ccncc2)cc1 | 0 | 70 | 65 |  |  | 
31 | Fc1ccccc1Oc1cccnc1 | 50 | 90 | 85 | 80 | 65 | Retention [13]: 60%
32 | COc1cccc(Oc2cccnc2)c1 | 20 | 55 | 55 |  |  | 
33 | Fc1ccc(Oc2cccnc2)cc1 | 50 | 95 | 80 | 85 | 60 | Retention [13]: 35%
34 | COC(=O)C(c1ccccc1)C1CCCCN1 (stereo not drawn) |  |  | 87 | 50 | 50 | Retention [10]: 65%; Retention [12]: 90%
35 | c1ccc(Sc2cccnc2)cc1 | 85 | 80 | 85 |  |  | 
36 | CC(N)Cc1ccccc1 (stereo not drawn) |  |  |  | 75 | 70 | 
37 | CN(C)CCCN1c2ccccc2CCc2ccccc21 |  |  | 77 |  |  | Retention [10]: 80%; Retention [15]: 72%; Retention [12]: 65%
38 | Nc1ccccc1Oc1cccnc1 | 55 | 80 | 65 | 70 |  | 
39 | Fc1cccc(Oc2cccnc2)c1 | 55 | 90 | 55 | 75 | 75 | Retention [13]: 65%
40 | Brc1ccc(Oc2cccnc2)cc1 | 85 | 90 | 70 | 70 | 75 | Retention [13]: 75%
41 | NC1=NC(=O)C(c2ccccc2)O1 (stereo not drawn) | 77 |  | 83 |  |  | Retention [10]: 70%; Retention [15]: 83%; Retention [12]: 30%
42 | CN(C)CCCN1c2ccccc2Sc2ccc(Cl)cc21 |  |  |  | 70 | 70 | Retention [12]: 20%
43 | COc1cc2c(cc1OC)C1CC(=O)C(CC(C)C)CN1CC2 (stereo not drawn) |  |  |  | 63 | 59 | Retention [12]: 33%
44 | c1cncc(Oc2cccnc2)c1 | 55 | 85 | 100 |  |  | 
45 | Cc1ccncc1Oc1ccccc1 | 15 | 75 | 85 |  |  | 
46 | Clc1ccccc1Oc1cccnc1 | 40 | 95 | 80 | 40 | 45 | Retention [13]: 60%
47 | CN1CCC[C@H]1c1cccnc1 |  |  |  | 27 |  | Retention [14]: 53%; Retention [5]: 70%; Retention [20]: Lethal; Retention [7]: 75%
48 | O=[N+]([O-])c1ccccc1Oc1cccnc1 | 50 | 60 | 90 |  |  | 
